Data reported in ChEMBL document CHEMBL1145790, “Optimization of a tertiary alcohol series of phosphodiesterase-4 (PDE4) inhibitors: structure-activity relationship related to PDE4 inhibition and human ether-a-go-go related gene potassium channel binding affinity” (J Med Chem, 2003).

Legend:
[1] = target: Voltage-gated inwardly rectifying potassium channel KCNH2 (Homo sapiens, UniProt Q12809)
[2] = Ratio of lowest plasma concentration to measured over 30 min interval to 50% inhibition of LPS-induced TNF alpha production in human whole blood; type: functional
Canis familiaris [3] = test: Change in QTc were measured at 15 and 30 min after dosing of bolus at 10 mg/kg in dogs; type: functional, Canis lupus familiaris
How it was run: (§1)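 Chloralose-anesthetized mongrel dogs (n = 2 or 3) given iv bolus over 2–5 min as solution in 60–80% PEG-200. QTc recorded at 15 and 30 min postdose as percent change from baseline per dog; values averaged, ΔQTc taken as maximal mean percent change (range given).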

[4] = target: 3',5'-cyclic-AMP phosphodiesterase 4A (Homo sapiens, UniProt P27815); test: In vitro inhibitory activity was determined against human Phosphodiesterase 4 isoform using a construct representing the common region of spliced variants expressed as a GST-fusion protein in Sf 9 cells; type: cell-based
Chain of 3',5'-cyclic-AMP phosphodiesterase 4A (P27815 whole entry, looked up, stated change not applied, the tested form may be a part, canonical isoform): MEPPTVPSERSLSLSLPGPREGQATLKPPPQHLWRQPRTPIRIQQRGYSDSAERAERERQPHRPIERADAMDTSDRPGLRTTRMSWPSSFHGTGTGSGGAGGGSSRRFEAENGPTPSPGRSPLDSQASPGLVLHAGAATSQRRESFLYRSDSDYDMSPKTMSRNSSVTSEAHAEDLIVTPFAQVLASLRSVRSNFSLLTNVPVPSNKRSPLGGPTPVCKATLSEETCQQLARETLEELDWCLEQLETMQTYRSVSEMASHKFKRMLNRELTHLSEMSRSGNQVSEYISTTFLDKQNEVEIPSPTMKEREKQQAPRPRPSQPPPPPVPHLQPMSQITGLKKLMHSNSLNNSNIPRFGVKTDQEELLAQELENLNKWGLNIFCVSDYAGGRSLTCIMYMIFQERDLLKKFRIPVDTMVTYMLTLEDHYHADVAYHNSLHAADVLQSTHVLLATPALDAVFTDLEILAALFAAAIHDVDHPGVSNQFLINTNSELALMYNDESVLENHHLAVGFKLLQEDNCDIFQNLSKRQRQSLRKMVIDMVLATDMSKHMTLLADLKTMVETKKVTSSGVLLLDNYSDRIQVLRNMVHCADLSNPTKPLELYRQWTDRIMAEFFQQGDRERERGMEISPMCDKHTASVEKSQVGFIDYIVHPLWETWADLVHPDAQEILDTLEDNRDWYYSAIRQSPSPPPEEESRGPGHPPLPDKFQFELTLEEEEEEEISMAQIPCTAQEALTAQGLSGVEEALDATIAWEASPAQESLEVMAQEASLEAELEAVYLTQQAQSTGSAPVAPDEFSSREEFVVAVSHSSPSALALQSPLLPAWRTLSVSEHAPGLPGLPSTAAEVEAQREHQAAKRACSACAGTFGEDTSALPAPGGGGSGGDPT
How it was run: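 Human PDE4A, common-region construct of spliced variants expressed as GST-fusion in Sf9 cells; values mean ± SEM with n reported.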

[5] = In vitro inhibitory activity was determined against human whole blood; type: functional
[6] = In vitro inhibition of […] induced TNF-alpha production in human whole blood (HWB); type: functional, tissue-based
Canis familiaris [7] = test: Range of plasma concentration measured between 2 and 30 min in dogs after intravenous bolus dosing at 10 mg/kg; type: functional, organism-based; design: dose 10 mg/kg; settings: Canis lupus familiaris
How it was run: (§2)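 Anesthetized mongrel dogs, iv bolus (2–5 min) in 60–80% PEG-200; plasma drug levels measured by HPLC between 2 and 30 min after dosing, reported as range (±0.2 µM); data from n ≥ 2 dogs.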

Canis familiaris [8] = test: Range of plasma concentration measured between 2 and 30 min in dogs after intravenous bolus dosing at 3 mg/kg; type: functional, organism-based; design: dose 3 mg/kg; settings: Canis lupus familiaris
How it was run: as §2

Canis familiaris [9] = test: Change in QTc were measured at 15 and 30 min after dosing of bolus at 3 mg/kg in dogs; type: functional, Canis lupus familiaris
How it was run: as §1

Chain of Voltage-gated inwardly rectifying potassium channel KCNH2 (Q12809 whole entry): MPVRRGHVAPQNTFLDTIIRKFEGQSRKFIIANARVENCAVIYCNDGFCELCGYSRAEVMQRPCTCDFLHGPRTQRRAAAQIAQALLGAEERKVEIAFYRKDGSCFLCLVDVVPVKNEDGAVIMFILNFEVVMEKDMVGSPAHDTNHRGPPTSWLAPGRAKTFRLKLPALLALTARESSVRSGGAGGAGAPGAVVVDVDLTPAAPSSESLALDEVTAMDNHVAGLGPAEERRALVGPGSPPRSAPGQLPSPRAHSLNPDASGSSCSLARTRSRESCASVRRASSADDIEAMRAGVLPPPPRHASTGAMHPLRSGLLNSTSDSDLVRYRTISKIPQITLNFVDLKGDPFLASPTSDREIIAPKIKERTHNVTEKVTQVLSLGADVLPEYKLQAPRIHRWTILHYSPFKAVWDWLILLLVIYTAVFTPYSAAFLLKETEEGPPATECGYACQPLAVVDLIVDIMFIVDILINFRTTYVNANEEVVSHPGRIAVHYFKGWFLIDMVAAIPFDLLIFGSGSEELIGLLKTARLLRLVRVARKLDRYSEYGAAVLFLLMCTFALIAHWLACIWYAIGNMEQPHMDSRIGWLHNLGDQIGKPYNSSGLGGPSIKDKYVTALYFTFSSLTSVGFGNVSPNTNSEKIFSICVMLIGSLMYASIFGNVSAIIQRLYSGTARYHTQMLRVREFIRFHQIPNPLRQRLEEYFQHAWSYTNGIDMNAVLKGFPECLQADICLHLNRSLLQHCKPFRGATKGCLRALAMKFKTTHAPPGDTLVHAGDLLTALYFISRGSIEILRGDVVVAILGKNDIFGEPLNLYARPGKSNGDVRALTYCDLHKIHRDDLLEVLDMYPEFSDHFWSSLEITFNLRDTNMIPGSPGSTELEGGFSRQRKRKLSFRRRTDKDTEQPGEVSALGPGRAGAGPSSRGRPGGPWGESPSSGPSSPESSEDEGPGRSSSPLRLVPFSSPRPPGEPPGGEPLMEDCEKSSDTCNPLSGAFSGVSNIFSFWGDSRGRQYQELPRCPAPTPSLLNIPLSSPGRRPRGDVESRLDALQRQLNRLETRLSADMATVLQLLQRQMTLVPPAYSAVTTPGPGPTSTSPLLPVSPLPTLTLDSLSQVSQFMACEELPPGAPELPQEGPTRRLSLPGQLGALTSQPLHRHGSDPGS

Structure (SMILES)	Ki [1] [nM]	IC50 [4] [nM]	IC50 ([6]; Homo sapiens, Blood) [nM]	IC50 [6] [nM]	also measured
[O-][n+]1cccc(C[C@@H](c2ccc(OC(F)F)c(OC3CC3)c2)c2cnc(C(O)(C(F)(F)F)C(F)(F)F)s2)c1	61400	0.5	90	–	Ratio plasma concentration/IC50 [2]: 211; Change (Canis familiaris [3]): 3%; IC50 [5]: 90 nM; Plasma concentration (Canis familiaris [7]): 25 µM
CC(C)(O)c1ncc(C(Cc2cc[n+]([O-])cc2)c2ccc(OC(F)F)c(OC3CCC3)c2)s1 (stereo unspecified)	58400	0.5	90	–	Ratio plasma concentration/IC50 [2]: 40; Change (Canis familiaris [3]): 2.9%; IC50 [5]: 100 nM; Plasma concentration (Canis familiaris [7]): 10 µM
[O-][n+]1cccc(C[C@H](c2ccc(OC(F)F)c(OC3CC3)c2)c2cnc(C(O)(C(F)(F)F)C(F)(F)F)s2)c1	39000	48	2640	–	–
CC(O)(c1ccccc1)c1ccc(C(Cc2cc[n+]([O-])cc2)c2ccc(OC(F)F)c(OC(F)F)c2)cn1 (stereo unspecified)	1180	2.1	160	–	Plasma concentration (Canis familiaris [8]): 5 µM; Ratio plasma concentration/IC50 [2]: 12.5; IC50 [5]: 160 nM; Change (Canis familiaris [9]): 8.9%
CC(C)(O)c1ccc(C(Cc2cc[n+]([O-])cc2)c2ccc(OC(F)F)c(OC3CCC3)c2)cn1 (stereo unspecified)	25000	1	120	–	–
CC(C)(O)c1ccc(C(Cc2cc[n+]([O-])cc2)c2ccc(OC(F)F)c(OC3CCC3)c2)cc1 (racemic)	22400	1.6	260	–	–
[O-][n+]1ccc(CC(c2ccc(OC(F)F)c(OC3CCC3)c2)c2cnc(C(O)(C(F)(F)F)C(F)(F)F)s2)cc1 (racemic)	38100	0.8	20	–	–
[O-][n+]1ccc(CC(c2ccc(OC(F)F)c(OC3CC3)c2)c2cnc(C(O)(C(F)(F)F)C(F)(F)F)s2)cc1 (racemic)	–	0.4	20	–	–
CC(C)(O)c1ccc(C(Cc2ccc[n+]([O-])c2)c2ccc(OC(F)F)c(OC3CC3)c2)cn1 (single isomer, unassigned; (+)2d)	42200	2.1	–	200	–
CC(C)(O)c1ccc(C(Cc2cc[n+]([O-])cc2)c2ccc(OC(F)F)c(OC3CC3)c2)cn1 (single isomer, unassigned; (+))	–	1.2	–	60	–
CC(C)(O)c1ccc(C(CC2=CCC(=O)N=C2)c2ccc(OC(F)F)c(OC3CC3)c2)cn1 (single isomer, unassigned; (+))	–	–	60	–	–
CC(C)(O)c1ccc(C(Cc2ccc[n+]([O-])c2)c2ccc(OC(F)F)c(OC3CC3)c2)cn1 (single isomer, unassigned; (-)2d)	44700	334	–	17900	–
CC(C)(O)c1ccc(C(Cc2cc[n+]([O-])cc2)c2ccc(OC(F)F)c(OC3CC3)c2)cn1 (single isomer, unassigned; (-))	–	55	–	3520	–
CC(C)(O)c1ccc(C(Cc2cc[n+]([O-])cc2)c2ccc(OC(F)F)c(OC(F)F)c2)cn1 (single isomer, unassigned; (-))	22700	35	–	640	–
CC(C)(O)c1ccc(C(Cc2cc[n+]([O-])cc2)c2ccc(OC(F)F)c(OC(F)F)c2)cn1 (stereo in doubt; 2a(+))	25400	520	–	9010	–
COc1ccc([C@H](Cc2ccncc2)c2ccccc2)cc1OC1CCCC1 [CDP840]	–	4.3	16200	–	–
O=c1[nH]c2c(O)ccc(CCNCCS(=O)(=O)CCCOCCc3ccccc3)c2s1 [SIBENADET]	–	38	18000	–	–
